The test system of data set [1] is HeLa. The experiment in a line: Antiproliferative activity against HeLa cells in dark. Format: functional, cell-based. Conditions: Homo sapiens; call rule not given here. In outline:
(§1)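 HeLa cells (10^5 per well) were grown in F-12 with 10% heat-inactivated FCS at 37 °C in 5% CO2. After 24 h, medium was swapped for phenol-red-free DMEM with compound. For UVA, cells were irradiated after 1 h at 0.789 J cm-2 (365 nm), then the drug medium was replaced with complete F-12 for 24 h. In the dark arm, cells stayed 24 h with compound in complete F-12. IC50 is the concentration giving 50% fewer cells than control.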

The subject of data set [2] is HeLa. The experiment in a line: Antiproliferative activity against HeLa cells in presence of 0.789 J/cm2 UVA light. Format: functional, cell-based. The settings on record: Homo sapiens, light or radiation study. In outline: as §1
The test system of data set [3] is HL-60. The experiment in a line: Antiproliferative activity against HL60 cells in dark. Conditions: Homo sapiens. The class given is functional, cell-based. In outline:
(§2)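 HL-60 cells (10^5 per well) were grown in RPMI 1640 with 15% heat-inactivated FCS and antibiotics at 37 °C in 5% CO2. After 24 h, compound was added in complete medium. For the irradiated arm, cells were kept 1 h in the dark, then given 0.789 J cm-2 UVA (365 nm lamps). Cells were incubated a further 24 h and viability read by trypan blue. IC50 is the concentration giving 50% fewer cells than control.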

For data set [4], the system named is HL-60. The experiment in a line: Antiproliferative activity against HL60 cells in presence of 0.789 J/cm2 UVA light. The settings on record: Homo sapiens, HL-60, light or radiation study. The class given is functional, cell-based. Put shortly: as §2
The species entered for data set [5] is Cavia porcellus. The experiment in a line: Phototoxicity in albino Dunkin-Hartley guinea pig skin assessed as formation of erythema at 0.14 umol/cm2. Conditions: in vivo, topical_or_ocular. The class given is organism-based, Zone of skin. Put shortly:
(§3)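 Depilated albino outbred Dunkin-Hartley guinea pigs received the compound as an ethanol solution applied topically to the skin. Animals were kept 45 min in the dark, then the treated skin was irradiated with 20 kJ m-2 UVA. Erythema was scored after 48 h.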

Data set [6] deals with Cavia porcellus. Description: Phototoxicity in albino Dunkin-Hartley guinea pig skin assessed as formation of erythema with edema at 0.046 umol/cm2. The class given is organism-based, Zone of skin. Conditions: in vivo, topical_or_ocular. Put shortly: as §3
Data set [7] is filed under the species Cavia porcellus. Description: Phototoxicity in albino Dunkin-Hartley guinea pig skin assessed as formation of erythema at […]. Conditions: in vivo, topical_or_ocular. The class given is organism-based, Zone of skin. In outline: as §3
Data set [8] deals with DNA topoisomerase II (Homo sapiens) (UniProt P11388+Q02880). Description: Inhibition of topoisomerase 2 by ATP-dependent decatenation of kinetoplast DNA. The class given is protein assay. In outline: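 Human topoisomerase II (1 U) was incubated with 0.15 µg kinetoplast DNA and compound (1, 2, 4, 8 µM) in 20 µL for 1 h at 37 °C. The reaction was stopped with stop buffer plus proteinase K 50 µg/mL for 30 min at 37 °C. Decatenation was read on a 1% agarose gel with ethidium bromide 0.5 µg/mL in TAE, pH 8.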

Where only a bound is given, the exact number is not on record here.

Take `Cc1cc(=O)oc2cc(O)c3c4ccccc4oc3c12`: the IC50 in the data set on HeLa [1], with HeLa [2], with HL-60 [3] and in the data set on HL-60 [4] was more than 20 µM each time. The Activity result in the data set filed under Cavia porcellus [5] is on record as “Not Active”.

Take `Cc1cc(=O)oc2cc(OCCCN(C)C)c3c4c(oc3c12)CCCC4`: the IC50 in the data set with HeLa [1] was more than 20 µM; in the data set on HeLa [2], 0.4 µM; with HL-60 [3] it was 7.9 µM; with HL-60 [4], 0.61 µM. Further, the Activity entry in the data set filed under Cavia porcellus [5] was “Not Active”.

Consider `COc1c2occc2cc2ccc(=O)oc12` [METHOXSALEN], for which the 50% inhibitory concentration (IC50) in the data set on HeLa [1] and in the data set with HL-60 [3] was more than 20 µM throughout. Besides, the outcome in the data set on Cavia porcellus [6] was Active.

On to `COc1cc2oc(=O)cc(C)c2c2oc3c(c12)CCCC3`, for which the IC50 with HeLa [1], in the data set with HeLa [2], with HL-60 [3] and in the data set with HL-60 [4] was more than 20 µM in each case. Also, in the data set filed under Cavia porcellus [5], the Activity entry is listed as “Not Active”.

On to `Cc1cc(=O)oc2cc(OCCCN(C)C)c3c4ccccc4oc3c12`, for which the IC50 in the data set on HeLa [1] was found to be 3.5 µM; in the data set with HeLa [2] it was 0.0043 µM; with HL-60 [3], 0.48 µM; in the data set with HL-60 [4], 0.0105 µM. Besides, the Activity entry is “Not Active” in the data set listed under Cavia porcellus [7] and “Active” with Cavia porcellus [6]. Moreover, in data set [8], the inhibition entry is “Dose-dependent effect”.

In the case of `COc1cc2oc(=O)cc(C)c2c2oc3ccccc3c12`, the IC50 in the data set on HeLa [1], with HeLa [2], in the data set with HL-60 [3] and with HL-60 [4] was more than 20 µM in each case. Moreover, the Activity result in the data set filed under Cavia porcellus [5] was “Not Active”.

Consider `Cc1cc(=O)oc2cc(O)c3c4c(oc3c12)CCCC4`, for which the IC50 in the data set with HeLa [1], in the data set with HeLa [2], in the data set on HL-60 [3] and in the data set on HL-60 [4] was more than 20 µM each time. Moreover, the Activity entry in the data set filed under Cavia porcellus [5] is on record as “Not Active”.

These data come from ChEMBL document CHEMBL1138081, “New furan side tetracyclic allopsoralen derivatives: synthesis and photobiological evaluation” (J Med Chem, 2006).
